Source: PubChem BioAssay (The Scripps Research Institute Molecular Screening Center)
M5 PAM = CHRM5 positive allosteric modulation; P08912; activation, % at 3 µM; CHO-K1 hM5, Fluo-8 calcium, ACh EC20 PAM; 0% = ACh EC20, 100% = ACh EC100; actives 0.3% (n = 360,000);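 active means activation above the run cutoff, the mean activation of all test compounds plus 3 SD, cut at about 18% in these data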
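system = human M5 receptor in CHO-K1 cells | reagent = EC20 acetylcholine as agonist stimulus | compound dosing = single-point, 3 µM nominal | incubation = Fluo-8 loading 80 min at 37 °C plus 30 min room temperature | detection = Fluo-8 calcium dye fluorescence, kinetic read | benchmarks = low control EC20 acetylcholine (0%), high control EC100 acetylcholine (100%)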
M5 antag = CHRM5 antagonism in calcium assay; CHO-hM5 cells, Fluo-8 calcium fluorescence, ACh EC80; actives 0.59% (n = 360,000); inhibition, % at 3 µM;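 active means inhibition above a per-plate cutoff, the mean of that plate's test compounds plus 3 SD, cut at about 27% in these data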;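 further: 0% = acetylcholine EC80 with DMSO and 100% = DMSO without agonist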
CHRM4 agonist = CHRM4 agonism in calcium assay; CHO-K1 hM4/Gqi5, Fluo-8 calcium fluorescence; vehicle 0%, full acetylcholine response 100%; activation, % at 3 µM; actives 0.14% (n = 360,000);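 active means activation above the run mean over all test wells plus 3 SD, cut at about 32% in these data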;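 further: peak over basal fluorescence ratio per well then scaled between controls; 0% = DMSO wells and 100% = acetylcholine at EC100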
Target sequence (P08173 whole entry, looked up): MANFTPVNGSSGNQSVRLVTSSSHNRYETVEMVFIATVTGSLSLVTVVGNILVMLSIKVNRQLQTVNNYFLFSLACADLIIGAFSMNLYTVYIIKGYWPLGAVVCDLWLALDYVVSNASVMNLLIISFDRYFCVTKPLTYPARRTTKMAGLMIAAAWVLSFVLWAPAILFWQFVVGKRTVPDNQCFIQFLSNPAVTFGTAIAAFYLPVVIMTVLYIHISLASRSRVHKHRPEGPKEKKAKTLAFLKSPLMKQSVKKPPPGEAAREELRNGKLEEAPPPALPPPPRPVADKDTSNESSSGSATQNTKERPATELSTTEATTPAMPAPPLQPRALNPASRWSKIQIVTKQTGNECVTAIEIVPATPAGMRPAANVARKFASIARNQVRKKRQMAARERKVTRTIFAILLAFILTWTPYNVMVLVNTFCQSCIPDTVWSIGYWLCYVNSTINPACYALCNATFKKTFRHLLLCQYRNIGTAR
CHRM4 PAM = positive allosteric modulators of human muscarinic M4 receptor; P08173; CHO-K1 hM4/Gqi5, Fluo-8 calcium fluorescence, ACh EC20; 0% = ACh EC20, 100% = maximal ACh; activation, % at 3 µM; actives 0.4% (n = 360,000); AID 624126;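 active means activation above its plate's cutoff, the mean activation of sample wells plus 3 SD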
CHRM4 antagonist = antagonists of human muscarinic M4 receptor (CHRM4); inhibition, % at 3 µM; actives 0.73% (n = 360,000); CHO-hM4 cells, ACh EC80, Fluo-8 calcium fluorescence; P08173;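 active means inhibition above its plate's cutoff, the mean inhibition of sample wells plus 3 SD, cut at about 27% in these data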;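 further: 0% = acetylcholine EC80 with DMSO and 100% = DMSO without agonist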
M5 ag = agonists of human muscarinic M5 receptor (CHRM5) | activation, % at 3 µM | actives 0.19% (n = 360,000) | P08912 | CHO-K1 hM5 cells, Fluo-8 calcium fluorescence; 0% DMSO wells, 100% maximal acetylcholine response;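 active means activation above the run's mean over test compounds plus 3 SD, cut at about 23% in these data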;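 further: signal is peak over basal fluorescence ratio across the kinetic read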
Numbers without * were called inactive. Shown are actives, neighbours in structure and some others; about 1.8% of the full set was active somewhere.

SMILES	M5 PAM	M5 antag	CHRM4 agonist	CHRM4 PAM	CHRM4 antagonist	M5 ag
COCc1ccc(C(=O)N2CCCC(N3CCN(c4cccc(Cl)c4)CC3)C2)s1 (stereo unspecified)	-1	1	5	5	-11	-1
Cc1cc(NC(=O)CN2C(=O)NC(C)(c3ccc(OC(F)F)cc3)C2=O)no1 (stereo unspecified)	2	7	10	10	6	19
NCCCC(=O)N1c2ccccc2Sc2ccccc21	-24	67*	1	-14	42*	-4
COc1ccc(C(=O)NNC(=S)NC(=O)c2ccco2)cc1	2	-4	5	1	-5	9
CC(C)OCCCNc1ncnc2c1[nH]c1ccccc12	-28	30*	24	-12	13	5
CC(=O)Nc1ccc(S(=O)(=O)N2CCC(NC(=O)C(Cc3cccn3C)NC(C)=O)CC2)cc1 (stereo unspecified)	28*	3	1	11	-3	0
C[C@@]12C(=O)Nc3ccc(Cl)cc3C(=O)N1[C@H]1c3ccccc3OC[C@@H]1[C@@H]2c1ccccc1	-28	20	0	-7	41*	-3
O=C(CN1CCN(c2ccccc2F)CC1)c1c[nH]c2ccccc12	20*	-5	4	3	-10	-2
Cc1cc(C)n(-c2ccc(C(=O)Nc3cccc([N+](=O)[O-])c3)cc2)n1	-15	27*	12	-9	4	0
COc1cc(/C=C2/C(=O)NN(c3ccc(Cl)cc3)C2=O)cc(Br)c1O	20*	-4	0	3	-1	6
C=CCc1c(C)nc(-c2ccccc2)nc1N/N=C(\C)c1ccccc1	-6	9	-1	-9	35*	-4
CCC(C)(C)C(=O)Nc1ncc(S(=O)(=O)c2ccc([N+](=O)[O-])cc2)s1	-9	9	12	-5	5	16
CC(OC(=O)c1cccc(O)c1)C(=O)N(C)Cc1ccccc1 (stereo unspecified)	-6	7	1	2	5	0
COc1cc(OC)c(OC)cc1CN1CCN(Cc2ccc(C(F)(F)F)cc2)CC1	22*	-7	1	4	-9	0
O/N=C/c1cccnc1Sc1ccccc1	4	-1	0	1	-2	-1
CC(=O)N1CCCc2cc(S(=O)(=O)N3CCCC(C(=O)N4CCN(c5cc(C)ccc5C)CC4)C3)ccc21 (stereo unspecified)	-18	21	37*	-27	-14	2
Cc1c(O)c(S(=O)c2ccccc2)c(=O)n(-c2ccccc2)c1-c1ccccc1 (stereo unspecified)	-3	0	0	-3	2	1
CCN(CC)c1nc(C=Cc2ccc(N(C)C)cc2)c2nccnc2n1	-13	50*	29	-10	41*	31*
CCC(c1nc2ccccc2[nH]1)n1c(=O)c(-c2cccnc2)nc2ccccc21 (stereo unspecified)	2	2	-2	-2	13	0
N#CC1(NC(=O)COC(=O)C2=COCCO2)CCCCC1	1	11	113*	4	7	19
CC(C)(C)OC(=O)C[C@H]1C/C=C\C[C@H](CC(=O)NCCO)C(=O)NC[C@H](c2ccccc2)OC1=O	1	6	0	4	8	2
Nc1nonc1-n1nnc(C(=O)N/N=C/c2cccs2)c1-c1ccc2c(c1)OCO2	-2	-21	69*	-4	-11	57*
Cc1nc2cc(NC(=O)N3CCN(c4ccccn4)CC3)ccc2o1	-3	-2	1	-4	5	1
O=C(COC(=O)c1ccccc1O)NC12CC3CC(CC(C3)C1)C2	-11	2	2	-5	13	2
O=C1Nc2ccccc2/C1=C/C(=O)c1cccs1	19*	16	5	-9	8	8
SMILES	M5 PAM	M5 antag	CHRM4 agonist	CHRM4 PAM	CHRM4 antagonist	M5 ag
Fc1ccc(-c2[nH]ncc2CN2CCN(c3ccc(F)cc3)CC2)cc1	2	5	9	-4	2	31*
Cc1c(N2C(=O)/C(=C/c3ccc(N(C)C)cc3)N(C)C2=S)c(=O)n(-c2ccccc2)n1C	-18	20	4	-1	3	34*
COc1cccc(/C=C2\CCCCC2=O)c1	31*	-26	0	1	-18	0
Cc1ccc(C(=O)NNc2ncnc3c2cnn3C)cc1	19*	-5	1	1	-9	2
CCCCn1c(N)c(N(CCC(C)C)C(=O)c2[nH]c(C)c(C(=O)OCC)c2C)c(=O)[nH]c1=O	-2	4	0	11	-8	-4
CC1CN(C(=O)c2ccc(NS(=O)(=O)c3ccc(C(C)(C)C)cc3)cc2)CC(C)O1 (stereo unspecified)	-4	2	33*	-6	12	48*
COc1ccc([C@H]2CC(=O)C=C(C#CC(C)(C)C)C2)cc1	-3	7	-2	3	-1	0
CCOC(=O)C1=C(C)Nc2ccccc2N=C1NC(=O)c1oc2ccccc2c1COC	-43	19	17	-8	18	4
CCn1c(COc2cccc3cccnc23)nnc1SC(F)F	-9	2	2	9	-2	-4
Cc1cccc(NC(=O)c2sc3nc(-c4ccc(F)cc4)cn3c2C)n1	-18	32*	4	-7	0	-7
Cc1[nH]c(C)c(S(=O)(=O)NCc2ccc(N(C)C)cc2)c1C(=O)N1CCCC1	-3	16	1	18*	2	-8
O=C(COc1coc(CN2CCc3ccccc3C2)cc1=O)Nc1cccc([N+](=O)[O-])c1	-2	1	5	-5	8	-1
COc1ccc2c(CC(=O)NNC(=O)c3cccs3)coc2c1	6	5	0	6	2	-5
COc1cccc(C(=O)NCCS(=O)(=O)N2CC(C)CC(C)C2)c1 (stereo unspecified)	-1	4	1	-1	-5	0
COc1ccc(Cl)cc1NC(=O)C(OC)c1ccccc1 (stereo unspecified)	10	-1	-1	2	0	-9
CCN(CC)CCNC(=O)Cn1nc(-c2ccccc2)c2ccccc2c1=O	-4	8	0	-3	-1	-10
